Data: ChEMBL document CHEMBL1149705, “Synthesis and antimicrobial evaluation of new chalcones containing piperazine or 2,5-dichlorothiophene moiety” (2007)
In brackets after ≈: the same amount, converted by molar mass.

Key:
Assay type in all cases: functional
Pichia kudriavzevii [1] = assay: Antifungal activity against Candida krusei GO3 after 48 hrs by agar well diffusion technique
Nakaseomyces glabratus [2] = assay: Antifungal activity against Candida glabrata HO3 at 250 ug/ml after 48 hrs by agar well diffusion technique; conditions: read-out: IZ
Pichia kudriavzevii [3] = assay: Antifungal activity against Candida krusei GO3 at 250 ug/ml after 48 hrs by agar well diffusion technique; conditions: read-out: IZ
Klebsiella pneumoniae = assay: Antibacterial activity against Klebsiella pneumoniae at 250 ug/ml after 48 hrs by agar well diffusion technique; conditions: read-out: IZ
Method in brief: (§1)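 Cup-plate agar well diffusion on nutrient agar, set for 1–1.5 h. Cups of 10 mm were bored with a sterile cork borer, and test solution was added by sterile syringe. Plates were incubated at 37 °C for 48 h. The read-out was inhibition zone diameter in mm, graded 0–6 mild, 7–13 moderate and 14–26 efficacy. Ciprofloxacin was the standard; 10% DMSO served as solvent control.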

Nakaseomyces glabratus [4] = assay: Antifungal activity against Candida glabrata HO3 after 48 hrs by agar well diffusion technique
Aspergillus fumigatus = assay: Antifungal activity against Aspergillus fumigatus at 250 ug/ml after 48 hrs by agar well diffusion technique; conditions: read-out: IZ; method in brief: as §1
Escherichia coli = assay: Antibacterial activity against Escherichia coli ESS 2231 at 250 ug/ml after 48 hrs by agar well diffusion technique; conditions: read-out: IZ; method in brief: as §1
Proteus vulgaris = assay: Antibacterial activity against Proteus vulgaris at 250 ug/ml after 48 hrs by agar well diffusion technique; conditions: read-out: IZ; method in brief: as §1
Candida albicans [5] = assay: Antifungal activity against Candida albicans after 48 hrs by agar well diffusion technique
Staphylococcus aureus = assay: Antibacterial activity against Staphylococcus aureus 209p at 250 ug/ml after 48 hrs by agar well diffusion technique; conditions: read-out: IZ; method in brief: as §1
Candida albicans [6] = assay: Antifungal activity against Candida albicans at 250 ug/ml after 48 hrs by agar well diffusion technique; conditions: read-out: IZ

Row | SMILES | MIC50 (Pichia kudriavzevii [1]) [µg/mL] | zone of inhibition at 250 µg/mL (Nakaseomyces glabratus [2]) [mm] | zone of inhibition at 250 µg/mL (Pichia kudriavzevii [3]) [mm] | zone of inhibition at 250 µg/mL (Klebsiella pneumoniae) [mm] | MIC50 (Nakaseomyces glabratus [4]) [µg/mL] | zone of inhibition at 250 µg/mL (Aspergillus fumigatus) [mm] | zone of inhibition at 250 µg/mL (Escherichia coli) [mm] | zone of inhibition at 250 µg/mL (Proteus vulgaris) [mm] | MIC50 (Candida albicans [5]) [µg/mL] | zone of inhibition at 250 µg/mL (Staphylococcus aureus) [mm] | zone of inhibition at 250 µg/mL (Candida albicans [6]) [mm]
1 | O=C(/C=C/C=C/c1ccccc1)c1ccc(N2CCNCC2)cc1 | 60 (≈ 188 µM) | 6 | 14 | 5 | 75 (≈ 236 µM) | 14 | 16 | 8 | 90 (≈ 283 µM) | 10 | 9
2 | O=C(/C=C/c1ccccc1)c1ccc(N2CCNCC2)cc1 | 5.38 (≈ 18.4 µM) | 24 | 24 | 18 | 7.57 (≈ 25.9 µM) | 22 | 24 | 20 | 4.56 (≈ 15.6 µM) | 22 | 24
3 | O=C(/C=C/c1ccccc1)c1cc(Cl)sc1Cl | 3.17 (≈ 11.2 µM) | 26 | 26 | 18 | 4.65 (≈ 16.4 µM) | 24 | 20 | 22 | 2.22 (≈ 7.84 µM) | 18 | 26
4 | Cc1cccc(/C=C/C(=O)c2ccc(N3CCNCC3)cc2)c1 | 5.69 (≈ 18.6 µM) | 22 | 24 | 16 | 9.94 (≈ 32.4 µM) | 20 | 22 | 20 | 6.89 (≈ 22.5 µM) | 24 | 16
5 | Cc1ccc(/C=C/C(=O)c2ccc(N3CCNCC3)cc2)cc1 | 7.02 (≈ 22.9 µM) | 24 | 22 | 14 | 7.66 (≈ 25 µM) | 18 | 14 | 14 | 8.75 (≈ 28.6 µM) | 16 | 22
6 | COc1ccc(/C=C/C(=O)c2cc(Cl)sc2Cl)cc1 | 18.2 (≈ 58 µM) | 18 | 18 | 16 | 16.4 (≈ 52.3 µM) | 22 | 18 | 14 | 5 (≈ 16 µM) | 14 | 20
7 | O=C(/C=C/c1ccc(Cl)cc1)c1cc(Cl)sc1Cl | 70 (≈ 220 µM) | 14 | 22 | 8 | 40 (≈ 126 µM) | 18 | 16 | 14 | 4.65 (≈ 14.6 µM) | 14 | 24
8 | COc1ccc(/C=C/C(=O)c2ccc(N3CCNCC3)cc2)cc1 | 50 (≈ 155 µM) | 18 | 14 | 16 | 16.2 (≈ 50.4 µM) | 18 | 22 | 14 | 9.12 (≈ 28.3 µM) | 24 | 22
9 | COc1cc(/C=C/C(=O)c2ccc(N3CCNCC3)cc2)cc(OC)c1OC | 75 (≈ 196 µM) | 9 | 12 | 9 | 60 (≈ 157 µM) | 12 | 8 | 6 | 65 (≈ 170 µM) | 6 | 9
10 | O=C(/C=C/c1ccc(Cl)cc1)c1ccc(N2CCNCC2)cc1 | 60 (≈ 184 µM) | 14 | 20 | 14 | 60 (≈ 184 µM) | 12 | 22 | 16 | 55 (≈ 168 µM) | 18 | 18
11 | O=C(/C=C/c1cccc([N+](=O)[O-])c1)c1ccc(N2CCNCC2)cc1 | 18.6 (≈ 55 µM) | 18 | 18 | 14 | 16.8 (≈ 49.8 µM) | 20 | 26 | 18 | 6.75 (≈ 20 µM) | 24 | 16
12 | Cc1ccc(/C=C/C(=O)c2cc(Cl)sc2Cl)cc1 | 70 (≈ 236 µM) | 12 | 10 | 8 | 80 (≈ 269 µM) | 6 | 16 | 9 | 70 (≈ 236 µM) | 12 | 16
13 | COc1cc(/C=C/C(=O)c2cc(Cl)sc2Cl)cc(OC)c1OC | 40.1 (≈ 108 µM) | 20 | 22 | 6 | 45.1 (≈ 121 µM) | 14 | 14 | 12 | 78 (≈ 209 µM) | 12 | 6
14 | O=C(/C=C/c1cccc([N+](=O)[O-])c1)c1cc(Cl)sc1Cl | 50 (≈ 152 µM) | 14 | 12 | 20 | 50 (≈ 152 µM) | 16 | 22 | 18 | 5.97 (≈ 18.2 µM) | 24 | 18
15 | O=C(/C=C/C=C/c1ccccc1)c1cc(Cl)sc1Cl | 55.6 (≈ 180 µM) | 16 | 16 | 7 | 60 (≈ 194 µM) | 20 | 16 | 11 | 75 (≈ 243 µM) | 9 | 8
16 | O=C(O)c1cn(C2CC2)c2cc(N3CCNCC3)c(F)cc2c1=O [CIPROFLOXACIN] | – | – | – | 24 | – | 24 | – | 24 | – | 22 | –
17 | OC(Cn1cncn1)(Cn1cncn1)c1ccc(F)cc1F [FLUCONAZOLE] | 50 (≈ 163 µM) | 29 | 29 | – | 50 (≈ 163 µM) | – | – | – | 50 (≈ 163 µM) | – | 29
